Measurements gathered from unrelated publications.
Compare with care: the assays were run in different laboratories.
Target: NUAK family SNF1-like kinase 1 (NUAK1, Homo sapiens, UniProt O60285)
Residues used in one study (O60285 1-661): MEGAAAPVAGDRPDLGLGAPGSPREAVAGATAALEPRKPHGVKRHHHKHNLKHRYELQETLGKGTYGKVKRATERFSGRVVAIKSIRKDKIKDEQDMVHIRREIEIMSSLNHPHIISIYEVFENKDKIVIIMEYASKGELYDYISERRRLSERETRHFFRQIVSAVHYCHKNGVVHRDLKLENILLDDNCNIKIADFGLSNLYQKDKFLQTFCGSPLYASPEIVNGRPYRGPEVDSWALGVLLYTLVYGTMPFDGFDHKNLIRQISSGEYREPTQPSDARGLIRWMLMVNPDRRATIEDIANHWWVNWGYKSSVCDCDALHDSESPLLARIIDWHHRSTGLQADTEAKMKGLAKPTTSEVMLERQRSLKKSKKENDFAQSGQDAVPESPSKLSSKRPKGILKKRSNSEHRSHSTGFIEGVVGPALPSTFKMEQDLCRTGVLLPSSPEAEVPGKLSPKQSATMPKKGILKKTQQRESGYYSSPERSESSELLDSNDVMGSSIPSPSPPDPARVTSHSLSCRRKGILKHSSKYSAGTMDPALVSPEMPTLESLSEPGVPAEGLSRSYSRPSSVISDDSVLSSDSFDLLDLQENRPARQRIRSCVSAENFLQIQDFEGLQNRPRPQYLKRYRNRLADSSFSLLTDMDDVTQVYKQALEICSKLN

SMILES	test	setting	measurement	value
COc1ccc2[nH]c3c4[nH]c5ccc(OC)cc5c4c4c(c3c2c1)C(=O)NC4=O	binding	1 µM	remaining binding	25%
C=CC(=O)N1CCC[C@@H](n2nc(-c3ccc(Oc4ccccc4)cc3)c3c(N)ncnc32)C1	enzyme activity, inhibitor	1 µM	inhibition	10%
C[C@H]1CC[C@H](n2c3cnccc3c3cnc(Nc4ccc5c(n4)CCN(C(=O)CO)C5)nc32)CC1	cell-free assay	1 µM	remaining signal	72%
CCCCC(=O)Nc1ccc(-c2ccc3ncn(CCC)c(=O)c3c2)cn1	binding, competition with immobilised ligand	0.5 µM	remaining binding	73%
CC(C)S(=O)(=O)c1ccc2nccc(Nc3ccc4sc(C5CCCC5)nc4c3)c2c1	enzyme activity, inhibitor	1 µM	activity vs control	108%
C1=C/COCc2cc(ccc2OCCN2CCCC2)Nc2nccc(n2)-c2cccc(c2)COC/1	cell-free assay	0.1 µM	remaining signal	39%
C=CC(=O)N1CCC([C@@H]2CCNc3c(C(N)=O)c(-c4ccc(Oc5ccccc5)cc4)nn32)CC1	enzyme activity, inhibitor	1 µM	inhibition	2%
C#Cc1cc(-c2cc(Nc3nc(N[C@@H](C)c4ccc(F)cn4)ncc3Cl)n[nH]2)ccc1C=O	enzyme activity, inhibitor	0.2 µM	inhibition	17.1%
